Test results published in the array DNA melting data of Ke et al. (doi:10.1101/2024.01.08.574731).

How the values were obtained:
[1] = melting temperature; fluorescence melt of hairpins on a sequencing array, two-state fit, raised by 9.35 °C to match UV melts; conditions: sodium 0.088 M
Summary of the method: (§1)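 On a sequenced MiSeq flow cell, library hairpins with annealed Cy3 and quencher oligos were imaged for Cy3 fluorescence in 2.5 °C steps up to 60 °C, in 50 mM Na-HEPES pH 8.0, 25 mM NaCl. Normalisation used pre-quench Cy3 and control constructs. Bootstrapped two-state fits gave melting temperature and folding enthalpy, combined by inverse variance across four replicates and with fitted temperatures raised by 9.35 °C to match UV melts.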

[2] = folding enthalpy; higher = less favourable; fluorescence melt of hairpins on a sequencing array, two-state fit; conditions: sodium 0.088 M
Summary of the method: as §1

Sequence	Tm [1] [°C]	folding enthalpy [2] [kcal/mol]
GATCGAGCCCTCGATC ((((((....))))))	56.4	-42.1
GATCGAGCGTCGATC ((((((...))))))	51	-31.7
GATCGAGGAAACCCGATC (((((.(....).)))))	47.8	-33.1
GATCGAGGACTCGATC ((((((....))))))	60.1	-38.4
GATCGAGGATCGATC ((((((...))))))	59.6	-35.4
GATCGAGGCCTCGATC ((((((....))))))	62.2	-49.1
GATCGAGGCTTCGATC ((((((....))))))	57.9	-41.8
GATCGAGTATCGATC ((((((...))))))	59.6	-40.9
GATCGAGTCATCGATC ((((((....))))))	60.7	-35.4
GATCGAGTCGTCGATC ((((((....))))))	54.9	-35.6
GATCGAGTGCTCGATC ((((((....))))))	53.8	-58.9
GATCGATAAATCGATC ((((((....))))))	52.3	-39.9
GATCGATAGCTCGATC ((((((....))))))	49.6	-41.9
GATCGATATCTCGATC ((((((....))))))	51	-36
GATCGATCACTCGATC ((((((....))))))	51.2	-41.5
GATCGATCAGTCGATC ((((((....))))))	51.1	-43.1
GATCGATCCCTCGATC ((((((....))))))	52.8	-44.1
GATCGATCGATCGATC ((((((....))))))	57.1	-57.6
GATCGATCTATCGATC ((((((....))))))	56.3	-42.5
GATCGATGAATCGATC ((((((....))))))	55.1	-41.1
GATCGATGCATCGATC ((((((....))))))	59.7	-46.9
GATCGATGCCTCGATC ((((((....))))))	52.5	-38.1
GATCGATGGATCGATC ((((((....))))))	54.5	-36.5
GATCGATGGCTCGATC ((((((....))))))	50.2	-34

Sequence	Tm [1] [°C]	folding enthalpy [2] [kcal/mol]
GATCGATGTCTCGATC ((((((....))))))	51.5	-39
GATCGATGTTTCGATC ((((((....))))))	53.5	-43
GATCGATTCGTCGATC ((((((....))))))	55.1	-41.5
GATCGATTGTTCGATC ((((((....))))))	53.1	-37.4
GATCGATTTGTCGATC ((((((....))))))	55.5	-41.5
GATCGATTTTCGATC ((((((...))))))	54.4	-35.2
GATCGCAAATGCGATC ((((((....))))))	68	-40.5
GATCGCAAGCGCGATC ((((((....))))))	67.8	-31
GATCGCAAGGGCGATC ((((((....))))))	68	-29.3
GATCGCACAGGCGATC ((((((....))))))	68.1	-33
GATCGCACCGCGATC ((((((...))))))	69	-34
GATCGCACTGCGATC ((((((...))))))	68.3	-35
GATCGCAGAAGCGATC ((((((....))))))	66.9	-30.8
GATCGCATAGGCGATC ((((((....))))))	68.2	-32
GATCGCATGAGCGATC ((((((....))))))	69.3	-27.4
GATCGCCCGTGCGATC ((((((....))))))	64	-33.7
GATCGCCGATGCGATC ((((((....))))))	66.6	-32
GATCGCCGGTGCGATC ((((((....))))))	66	-35.1
GATCGCCGTCGCGATC ((((((....))))))	66.6	-36.5
GATCGCCTACGCGATC ((((((....))))))	67.4	-39.5
GATCGCCTGCGCGATC ((((((....))))))	67.2	-32
GATCGCGAAAGCGATATC ((((((....)))..)))	59.2	-11.8
GATCGCGAGTGCGATC ((((((....))))))	66.3	-33.8
GATCGCGATGGCGATC ((((((....))))))	68.8	-37.7

Sequence	Tm [1] [°C]	folding enthalpy [2] [kcal/mol]
GATCGCGCTGGCGATC ((((((....))))))	68.9	-32.5
GATCGCGGAAACGTGATC ((((.((....)).))))	57.5	-38.6
GATCGCGGGGCGATC ((((((...))))))	68	-29.8
GATCGCGGGTGCGATC ((((((....))))))	68.4	-34.5
GATCGCGGTTGCGATC ((((((....))))))	68.9	-25.1
GATCGCTAACGCGATC ((((((....))))))	66.5	-35.7
GATCGCTAAGGCGATC ((((((....))))))	67.8	-39.2
GATCGCTAGGGCGATC ((((((....))))))	68.2	-34.8
GATCGCTCAAGCGATC ((((((....))))))	68	-43.6
GATCGGAAACCGATC ((((((...))))))	56	-38
GATCGGAAAGCCGATC ((((((....))))))	51.3	-35.4
GATCGGAAGCCCGATC ((((((....))))))	54.1	-36.5
GATCGGAAGTCCGATC ((((((....))))))	55.2	-38.9
GATCGGACACCCGATC ((((((....))))))	54.7	-41.5
GATCGGACATCCGATC ((((((....))))))	55.3	-38.7
GATCGGACCTCCGATC ((((((....))))))	56.6	-40.7
GATCGGACGACCGATC ((((((....))))))	57.3	-35.1
GATCGGACGCCCGATC ((((((....))))))	57.3	-38
GATCGGACTACCGATC ((((((....))))))	55.6	-36.6
GATCGGACTTCCGATC ((((((....))))))	57.2	-42.3
GATCGGAGAACCGATC ((((((....))))))	52.6	-33.8
GATCGGAGCCCGATC ((((((...))))))	53.4	-31.2
GATCGGAGGCCGATC ((((((...))))))	55.8	-40.3
GATCGGAGGTCCGATC ((((((....))))))	57.6	-31.5

Sequence	Tm [1] [°C]	folding enthalpy [2] [kcal/mol]
GATCGGATAACCGATC ((((((....))))))	56.2	-35.1
GATCGGATCCCCGATC ((((((....))))))	54	-41.4
GATCGGATCCCGATC ((((((...))))))	56	-38
GATCGGATCTCCGATC ((((((....))))))	56.7	-40.4
GATCGGATGTCCGATC ((((((....))))))	56.8	-38.2
GATCGGCAATCCGATC ((((((....))))))	55	-44.7
GATCGGCACTCCGATC ((((((....))))))	57.1	-40.5
GATCGGCAGCCCGATC ((((((....))))))	54.9	-36.1
GATCGGCATACCGATC ((((((....))))))	56.9	-40.5
GATCGGCATCCCGATC ((((((....))))))	54.1	-40.9
GATCGGCCATCCGATC ((((((....))))))	55.5	-40.4
GATCGGCCGAAAGGCATC (((..(((....))))))	26.9	-6.97
GATCGGCCGACCGATC ((((((....))))))	57.9	-34.6
GATCGGCCGTCCGATC ((((((....))))))	58.3	-39.7
GATCGGCCTCCGATC ((((((...))))))	59.4	-34.3
GATCGGCGATCCGATC ((((((....))))))	55	-35.3
GATCGGCGCCCGATC ((((((...))))))	56.8	-36.4
GATCGGCGCTCCGATC ((((((....))))))	56.9	-37.8
GATCGGCGTCCGATC ((((((...))))))	56.4	-40.5
GATCGGCTAACCGATC ((((((....))))))	56.5	-42.2
GATCGGCTCCCGATC ((((((...))))))	57.8	-38.4
GATCGGCTGCCGATC ((((((...))))))	57.2	-55.3
GATCGGGAACCGATC ((((((...))))))	68.4	-36
GATCGGGAAGCCGATC ((((((....))))))	59.6	-37.9
